Results as given in ChEMBL document CHEMBL1212780, “Anti-Clostridium difficile potential of tetramic acid derivatives from Pseudomonas aeruginosa quorum-sensing autoinducers” (Antimicrob Agents Chemother, 2010).
Values belong to the compound of their own block, whether it stands above or below them. Activity calls are given as the source filed them. No cut-off for these calls is given here.

Legend:
Clostridioides difficile [1] = experiment: Antibacterial activity against Clostridium difficile assessed as inhibition of bacterial viability at 3 to 50 uM after 24 hrs; format: functional, organism-based
How it was run: (§1)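 Cultured anaerobically for 24 h at 37°C in supplemented BHI broth with a range of compound concentrations. Survivors counted by plating 10-fold serial dilutions. Detection limit 2 log CFU/ml. Compared against bacteria grown without compound.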

Clostridioides difficile [2] = experiment: Antibacterial activity against Clostridium difficile 3 assessed as inhibition of bacterial viability at 50 uM after 24 hrs; format: functional, organism-based
How it was run: (§2)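 C. difficile clinical isolates from pseudomembranous colitis patients, grown anaerobically at 37°C in BHI broth with 1% yeast extract and 0.1% L-cysteine. Cultured 24 h with compound, then viable counts taken by plating serial 10-fold dilutions on Mueller-Hinton agar with 5% sheep blood. n = 3. Detection limit 2 log CFU/ml.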

Clostridioides difficile [3] = experiment: Antibacterial activity against Clostridium difficile 1 assessed as inhibition of bacterial viability at 50 uM after 24 hrs; format: functional, organism-based; how it was run: as §2
Clostridioides difficile [4] = experiment: Antibacterial activity against Clostridium difficile 2 assessed as inhibition of bacterial viability at 50 uM after 24 hrs; format: functional, organism-based; how it was run: as §2
Clostridioides difficile [5] = experiment: Antibacterial activity against Clostridium difficile assessed as induction of changes in cell surface structures by electron microscopy; format: functional, organism-based
How it was run: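 Postfixed 1 h in 1% OsO4, ethanol-dehydrated and Epon-embedded. Surface structure of treated cells compared with control cells.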

Clostridioides difficile [6] = experiment: Induction of lipid membranes composition changes in Clostridium difficile by NMR spectroscopy; format: functional, organism-based
Clostridioides difficile [7] = experiment: Antibacterial activity against Clostridium difficile 4 assessed as inhibition of bacterial viability at 50 uM after 24 hrs; format: functional, organism-based; how it was run: as §2
Clostridioides difficile [8] = experiment: Antibacterial activity against Clostridium difficile assessed induction of bacteriolysis at 30 uM after 26 hrs; format: functional, organism-based
How it was run: (§3)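 Anaerobic cultures in supplemented BHI were incubated with compound (30 or 50 μM depending on compound) for 26 h at 37°C. OD600 was read at each time point to follow growth and lysis, compared with an untreated control.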

Clostridioides difficile [9] = experiment: Antibacterial activity against Clostridium difficile assessed induction of bacteriolysis at 50 uM after 26 hrs; format: functional, organism-based; how it was run: as §3
Clostridioides difficile [10] = experiment: Drug uptake in Clostridium difficile assessed as dansylated compound accumulation at cell surface by electron microscopy; format: ADME, organism-based
How it was run: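 Bacteria treated with dansyl-labelled compound, fixed in 0.5% glutaraldehyde/2% paraformaldehyde at 4°C for 1 h without osmium, and embedded in Unicryl. Ultrathin sections blocked in 1.5% BSA, then rabbit anti-dansyl (1:100, 2 h, room temperature) and 10-nm gold anti-rabbit IgG (1:20, 30 min). Nonimmune serum used as negative control.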

Clostridioides difficile [11] = experiment: Antibacterial activity against Clostridium difficile 3 assessed as inhibition of bacterial viability after 24 hrs; format: functional, organism-based
How it was run: (§4)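 Four clinical isolates from pseudomembranous colitis patients, grown anaerobically at 37°C in BHI broth with 1% yeast extract and 0.1% L-cysteine. Broth cultures exposed 24 h to a range of compound concentrations (autoinducers at 50 μM). Viable counts made by plating 10-fold serial dilutions on sheep-blood Mueller-Hinton agar; n = 3.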

Clostridioides difficile [12] = experiment: Antibacterial activity against Clostridium difficile 4 assessed as inhibition of bacterial viability after 24 hrs; format: functional, organism-based; how it was run: as §4
Clostridioides difficile [13] = experiment: Antibacterial activity against Clostridium difficile 1 assessed as inhibition of bacterial viability after 24 hrs; format: functional, organism-based; how it was run: as §4
Clostridioides difficile [14] = experiment: Antibacterial activity against Clostridium difficile 2 assessed as inhibition of bacterial viability after 24 hrs; format: functional, organism-based; how it was run: as §4
Clostridioides difficile [15] = experiment: Antibacterial activity against Clostridium difficile assessed as induction of morphological changes at 50 uM after 30 mins by Gram staining; format: functional, organism-based
How it was run: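 Bacteria grown 24 h at 37°C, pelleted at 5,000 rpm for 5 min, then exposed to compound at 50 μM for the stated time. Gram-stained and examined by light microscopy, compared with untreated cells.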

Clostridioides difficile [16] = experiment: Antibacterial activity against Clostridium difficile assessed as inhibition of bacterial viability at 10 uM after 24 hrs relative to untreated control; format: functional; how it was run: as §1

Compound: CCC/C(O)=C1/C(=O)N[C@@H](CCO)C1=O
inhibition (Clostridioides difficile [1]): Active

Compound: CCCCCCCCCC(=O)CC(=O)N[C@H]1CCOC1=O
inhibition (Clostridioides difficile [2]): inactive | inhibition (Clostridioides difficile [3]): inactive | inhibition (Clostridioides difficile [4]): inactive | Activity (Clostridioides difficile [5]): inactive | Activity (Clostridioides difficile [6]): inactive | inhibition (Clostridioides difficile [7]): inactive

Compound: CCCCCCCCC/C(O)=C1\C(=O)CN(C)C1=O
inhibition (Clostridioides difficile [1]): Active | Activity (Clostridioides difficile [8]): Active

Compound: CCCC(=O)N[C@H]1CCOC1=O
inhibition (Clostridioides difficile [2]): inactive | inhibition (Clostridioides difficile [3]): inactive | inhibition (Clostridioides difficile [4]): inactive | inhibition (Clostridioides difficile [7]): inactive

Drug uptake (Clostridioides difficile [10]): Active
Compound: CCCCCCCCC/C(O)=C1/C(=O)N[C@H](CCO)C1=O
inhibition (Clostridioides difficile [1]): Active | Activity (Clostridioides difficile [9]): Active

Compound: CCCCCCCCC/C(OC)=C1/C(=O)N[C@@H](CCO)C1=O
inhibition (Clostridioides difficile [1]): Active

Drug uptake (Clostridioides difficile [10]): Active
Compound: CCCCCCCCC/C(O)=C1/C(=O)N[C@@H](C)C1=O
inhibition (Clostridioides difficile [1]): Active | Activity (Clostridioides difficile [9]): Active

Drug uptake (Clostridioides difficile [10]): Active
Compound: CCCCCCCCC/C(O)=C1/C(=O)N[C@@H](CCO)C1=O
inhibition (Clostridioides difficile [11]): Dose-dependent effect | inhibition (Clostridioides difficile [12]): Dose-dependent effect | Activity (Clostridioides difficile [9]): Active | inhibition (Clostridioides difficile [13]): Dose-dependent effect | inhibition (Clostridioides difficile [14]): Dose-dependent effect | Activity (Clostridioides difficile [5]): Active | Activity (Clostridioides difficile [6]): Active | Activity (Clostridioides difficile [15]): Active

Compound: CCCCCCCCC/C(O)=C1\C(=O)CNC1=O
inhibition (Clostridioides difficile [1]): Active | Activity (Clostridioides difficile [8]): Active | fold change (FC) (Clostridioides difficile [16]): 100000
